HCV NS3 hel inh: inhibitors of HCV NS3 helicase, primary screen, biochemical, Cy5 molecular beacon fluorescence | NS3 helicase DNA unwinding | Hepatitis C virus NS3 helicase | inhibition, % at 10.9 µM | hit rate 0.56% among 290,000;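 active means inhibition above the mean of all tested compounds plus 3 SD, set per campaign, cut at about 35% in these data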;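 further: 0% = DMSO wells and 100% = thioflavine S control wells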
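assay system = NS3 helicase fragment of HCV | buffer or medium = MOPS pH 6.5, MgCl2, DTT, Tween20, BSA | timing = 60 min unwinding reaction at 25 °C after ATP addition | signal = Cy5 beacon fluorescence read at start and 1 h | read-out basis = % inhibition of unwinding | control set = low DMSO, high thioflavine S at 110 µM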
HCV core dimer: inhibitors of HCV core protein dimerization, primary screen, biochemical, TR-FRET, high-throughput. hit rate 0.33% among 300,000. TR-FRET GST/Flag-core106 dimerization, 1536-well. inhibition, % at 5 µM. AID 1899, 2009;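 active means inhibition above the mean of all tested compounds plus 3 SD, set per screening campaign, cut at about 45% in these data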
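Assay system: tagged HCV core106 pair (GST and Flag); medium: KF-containing HEPES buffer, pH 7.45, DTT, CHAPS, BSA; also added: Eu donor and XL665 acceptor anti-tag antibodies; dosing: 5 µM single dose; timing: compound-protein-antibody incubation 4 h at 22.5 °C; signal: TR-FRET 671 and 617 nm emission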
PRMT1 FP inh: PRMT1 methyltransferase inhibitors, primary screen, biochemical, fluorescence polarization. Protein arginine N-methyltransferase 1 (Homo sapiens), Q99873. recombinant PRMT1, activity-based probe fluorescence polarization. inhibition, % at 2.79 µM. hit rate 1.3% among 370,000. AID 652257, 2013;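 active means inhibition above about 21% made by adding two undisclosed values, limit read from the data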
Target sequence (Q99873 whole entry, looked up): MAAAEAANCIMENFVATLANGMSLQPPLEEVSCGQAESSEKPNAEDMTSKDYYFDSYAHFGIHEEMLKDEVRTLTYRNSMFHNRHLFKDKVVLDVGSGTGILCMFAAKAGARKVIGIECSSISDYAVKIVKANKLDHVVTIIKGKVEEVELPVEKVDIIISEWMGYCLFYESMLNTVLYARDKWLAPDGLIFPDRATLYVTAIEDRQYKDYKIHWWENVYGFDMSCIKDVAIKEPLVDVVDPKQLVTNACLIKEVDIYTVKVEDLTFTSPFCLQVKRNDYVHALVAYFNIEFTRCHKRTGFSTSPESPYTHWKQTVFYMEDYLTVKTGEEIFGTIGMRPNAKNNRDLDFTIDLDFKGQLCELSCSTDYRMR
APOBEC3A inh: APOBEC3A ssDNA deaminase inhibitors, primary screen, selectivity assay for APOBEC3G inhibitor project, biochemical, FAM/TAMRA oligo cleavage fluorescence. AID 493011, 2011. hit rate 0.41% among 330,000. inhibition, % at 20 µM. recombinant A3A, FAM/TAMRA ssDNA deamination fluorescence. DNA dC->dU-editing enzyme APOBEC-3A (Homo sapiens), P31941;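 active means at least 40% inhibition at 20 µM here, with at most 30% in a related deaminase screen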;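 further: plate controls were A3A with DMSO for no effect and wells lacking A3A enzyme for full effect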
Target sequence (P31941 whole entry, looked up): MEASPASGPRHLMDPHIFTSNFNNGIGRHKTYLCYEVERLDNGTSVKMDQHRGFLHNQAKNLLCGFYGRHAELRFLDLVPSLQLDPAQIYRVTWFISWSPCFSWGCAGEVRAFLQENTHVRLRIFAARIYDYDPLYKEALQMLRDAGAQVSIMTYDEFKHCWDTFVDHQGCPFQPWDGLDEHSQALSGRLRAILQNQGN
A3G deaminase: APOBEC3G DNA deaminase inhibitors, primary screen, biochemical, fluorescence, single-stranded DNA substrate, uHTS. recombinant A3G, ssDNA deamination FAM/TAMRA fluorescence. inhibition, % at 20 µM. hit rate 0.28% among 330,000;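 active means inhibition of at least 40% at 20 µM, with no more than 30% in the related APOBEC3A deaminase screen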;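 further: plate controls were DMSO wells with A3G for no effect and wells lacking A3G enzyme for full effect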
ABHD5 PLIN5 PPI: ABHD5-PLIN5 interaction inhibitors, primary screen, cell lysate, split luciferase complementation, luminescence; hit rate 0.78% among 360,000; inhibition, % at 4 µM; Perilipin-5 (Homo sapiens) + 1-acylglycerol-3-phosphate O-acyltransferase ABHD5 (Homo …; AID 602281, 2012; Split G. princeps luciferase complementation, 4 h;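 active means inhibition above the mean inhibition across every tested compound plus 3 SD, cut at about 22% in these data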;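 further: 0% = DMSO only wells and the 100% control is not disclosed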
PRMT1 inh conf: PRMT1 methyltransferase inhibitors, confirmation, biochemical, fluorescence polarization, triplicate; shares compounds with PRMT1 FP inh; hit rate 42% among 3,300; recombinant His-PRMT1, activity-based probe fluorescence polarization; inhibition, % at 2.79 µM;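 active means mean inhibition across replicates above the hit cutoff derived for the earlier primary screen, cut at about 22% in these data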
Starred values were filed as active, the others as inactive. This is a sample that favours compounds with a hit; in the whole collection about 2.9% have one here.

What do the screens show for `COc1cccc(/C=N/n2c(COc3ccccc3)n[nH]c2=S)c1OC`?
HCV NS3 hel inh: 6; HCV core dimer: 0; PRMT1 FP inh: 27*; APOBEC3A inh: -8; A3G deaminase: -1; ABHD5 PLIN5 PPI: -7; PRMT1 inh conf: 8

Results for CC(=S)/C=C1\Sc2ccccc2N1C ?
HCV NS3 hel inh: 0; HCV core dimer: -1; PRMT1 FP inh: 39*; APOBEC3A inh: 3; A3G deaminase: 6; ABHD5 PLIN5 PPI: -24; PRMT1 inh conf: 17

What do the screens show for `CCc1ccc(OCC(=O)NNC(=O)c2ccc(NC(=O)C3CC3)cc2)cc1`?
HCV NS3 hel inh: -36; HCV core dimer: 1; APOBEC3A inh: -3; A3G deaminase: -3; ABHD5 PLIN5 PPI: 7

How did O=C(O)CCN1C(=O)/C(=C/c2ccc(-c3nc4ccccc4s3)o2)SC1=S do in these assays?
HCV NS3 hel inh: 18; HCV core dimer: 4; PRMT1 FP inh: 69*; APOBEC3A inh: 17; A3G deaminase: 17; ABHD5 PLIN5 PPI: -4; PRMT1 inh conf: 23*

What do the screens show for `CC(C)Nc1nc(NCCN2CCNC2=O)c2sccc2n1`?
PRMT1 FP inh: 40*; ABHD5 PLIN5 PPI: 0; PRMT1 inh conf: -6

What do the screens show for `O=C1CC(SCCO)C(=O)N1c1ccccc1` (centres undefined)?
HCV NS3 hel inh: 18; HCV core dimer: 1; PRMT1 FP inh: 2; APOBEC3A inh: -3; A3G deaminase: -5; ABHD5 PLIN5 PPI: -3

Results for O=C(CCN1CCOCC1)c1ccc(N2CCCCC2)cc1 ?
PRMT1 FP inh: 28*; APOBEC3A inh: -8; A3G deaminase: -11; ABHD5 PLIN5 PPI: 21; PRMT1 inh conf: -5

How did N#C/C(=C\c1ccc([N+](=O)[O-])o1)C(=O)Nc1ccc(F)cc1 do in these assays?
HCV NS3 hel inh: 43*; HCV core dimer: 35; PRMT1 FP inh: 31*; APOBEC3A inh: 14; A3G deaminase: 8; ABHD5 PLIN5 PPI: 15; PRMT1 inh conf: 11

Results for COc1cc(/C=C2\SC(=Nc3ccccc3)N(CCc3c[nH]c4ccccc34)C2=O)ccc1OC(C)C(=O)O (centres undefined) ?
HCV NS3 hel inh: 0; HCV core dimer: 11; PRMT1 FP inh: 4; APOBEC3A inh: -1; A3G deaminase: -7; ABHD5 PLIN5 PPI: -2

What do the screens show for `O=C1c2ccccc2C(=O)N1SC1CCCCC1`?
HCV NS3 hel inh: 17; HCV core dimer: -2; PRMT1 FP inh: 63*; APOBEC3A inh: -5; A3G deaminase: 9; ABHD5 PLIN5 PPI: 9; PRMT1 inh conf: 73*

What do the screens show for `COC(=O)C1=C(C)N(Cc2cccc(C(F)(F)F)c2)C(=NCC2CC2)NC1c1ccc(F)cc1` (centres undefined)?
PRMT1 FP inh: -1

What do the screens show for `Cc1ccc(CN(CC2CCCO2)C(=O)CN2C(=O)C(C(C)C)Oc3ccccc32)o1` (centres undefined)?
HCV NS3 hel inh: 4; HCV core dimer: 2; PRMT1 FP inh: 32*; APOBEC3A inh: 0; A3G deaminase: -4; ABHD5 PLIN5 PPI: 9; PRMT1 inh conf: 12

What do the screens show for `O=C(CSc1ccc(-c2ccco2)nn1)Nc1ccc(F)cc1F`?
HCV NS3 hel inh: 18; HCV core dimer: 4; PRMT1 FP inh: 34*; APOBEC3A inh: 1; A3G deaminase: -10; ABHD5 PLIN5 PPI: 9; PRMT1 inh conf: 3

Results for CCOC(=O)C1=C(c2ccccc2)N=C2SCC(=O)N2C1c1ccc(OCC)c(OCC)c1 (centres undefined) ?
HCV NS3 hel inh: 3; HCV core dimer: -1; PRMT1 FP inh: -2; APOBEC3A inh: -1; A3G deaminase: -3; ABHD5 PLIN5 PPI: 5

How did Nc1ccc(C(=O)Nc2nc3ccccc3s2)cc1 do in these assays?
HCV NS3 hel inh: 5; HCV core dimer: 0; PRMT1 FP inh: 2; APOBEC3A inh: -3; A3G deaminase: -6; ABHD5 PLIN5 PPI: 13

What do the screens show for `O=C(CSc1nc2cc(S(=O)(=O)N3CCOCC3)ccc2o1)NC1CCCc2ccccc21` (centres undefined)?
HCV NS3 hel inh: -6; HCV core dimer: 2; PRMT1 FP inh: 30*; APOBEC3A inh: 0; A3G deaminase: 31; ABHD5 PLIN5 PPI: 5; PRMT1 inh conf: 25*

Results for O=C(O)CCc1ccc(-c2ccccc2)n1Cc1ccco1 ?
HCV NS3 hel inh: 10; HCV core dimer: 14; PRMT1 FP inh: 33*; APOBEC3A inh: -2; A3G deaminase: -3; ABHD5 PLIN5 PPI: 15; PRMT1 inh conf: 5

How did O=C(N/N=C/c1ccc(N2CCCC2)c([N+](=O)[O-])c1)c1cccnc1 do in these assays?
HCV NS3 hel inh: 11; HCV core dimer: -9; PRMT1 FP inh: -1; APOBEC3A inh: -4; A3G deaminase: -5; ABHD5 PLIN5 PPI: -3

Results for CC(C)N1CCC1(C)C(=O)Nc1cc(-c2ccccc2)nn1C (centres undefined) ?
PRMT1 FP inh: -3; ABHD5 PLIN5 PPI: -1

How did CCN(CC)CCCNC(=S)N(CCO)Cc1cc2cc3c(cc2[nH]c1=O)OCCO3 do in these assays?
HCV NS3 hel inh: -13; HCV core dimer: -5; PRMT1 FP inh: 7; APOBEC3A inh: -6; A3G deaminase: -5; ABHD5 PLIN5 PPI: -12

What do the screens show for `Cc1cc(C)c2c(N)c(S(=O)c3ccc(C(C)(C)C)cc3)sc2n1` (centres undefined)?
HCV NS3 hel inh: -5; HCV core dimer: 2; PRMT1 FP inh: 33*; APOBEC3A inh: -4; A3G deaminase: -10; ABHD5 PLIN5 PPI: -5; PRMT1 inh conf: 2

What do the screens show for `OCCn1c(-c2ccc(F)cc2)csc1=Nc1ccccc1`?
HCV NS3 hel inh: 6; HCV core dimer: -6; PRMT1 FP inh: 42*; APOBEC3A inh: 1; A3G deaminase: -8; ABHD5 PLIN5 PPI: -8; PRMT1 inh conf: 0

Results for CC1CC2=C(NC(=S)NC2c2ccccc2F)/C(=C/c2ccccc2F)C1 (centres undefined) ?
HCV NS3 hel inh: 6; HCV core dimer: 22; PRMT1 FP inh: 49*; APOBEC3A inh: -2; A3G deaminase: -6; ABHD5 PLIN5 PPI: -3; PRMT1 inh conf: 10

What do the screens show for `Cc1ccc(NS(=O)(=O)c2cc(NC(=O)c3ccc4c(c3)NC(=O)CS4)ccc2C)c(C)c1`?
HCV NS3 hel inh: 14; HCV core dimer: 30; PRMT1 FP inh: 34*; APOBEC3A inh: -4; A3G deaminase: 36; ABHD5 PLIN5 PPI: -5; PRMT1 inh conf: 23*

What do the screens show for `COc1ccc(C2SCCN2C(=S)Nc2ccc(F)cc2)cc1` (centres undefined)?
HCV NS3 hel inh: -1; HCV core dimer: -4; PRMT1 FP inh: 58*; APOBEC3A inh: -3; A3G deaminase: -6; ABHD5 PLIN5 PPI: -23; PRMT1 inh conf: 2

Compound activity (PubChem)
